Rad51 HR inh = human RAD51 strand exchange inhibitors, primary screen, biochemical, fluorescence; DNA repair protein RAD51 homolog 1 (Homo sapiens), Q06609; hRad51 DNA strand exchange, fluorescence dequenching; inhibition, % at 10 µM; 200,000 tested, 0.085% active;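 active = inhibition above 40% at the single screening dose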;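 also: 0% = DMSO control wells and 100% = blanks with heterologous ssDNA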
Target sequence (Q06609 whole entry, looked up): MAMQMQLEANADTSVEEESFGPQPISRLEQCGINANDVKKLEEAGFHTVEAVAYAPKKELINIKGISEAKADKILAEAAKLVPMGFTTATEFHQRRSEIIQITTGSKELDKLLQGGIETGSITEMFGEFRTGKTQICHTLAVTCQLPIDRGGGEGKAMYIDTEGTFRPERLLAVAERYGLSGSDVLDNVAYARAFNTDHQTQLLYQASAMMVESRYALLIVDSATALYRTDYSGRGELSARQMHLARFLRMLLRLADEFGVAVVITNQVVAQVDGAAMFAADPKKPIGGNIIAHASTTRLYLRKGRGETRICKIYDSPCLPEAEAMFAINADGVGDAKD
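Material: human Rad51–ssDNA filaments; Probe or stimulus: labelled 47-mer dsDNA for strand exchange; Doses: single 10 µM dose; Incubation: 37 °C 15-min filament assembly, 30-min compound preincubation, 15-min exchange; Technique: FRET fluorescence dequenching, excitation 485 nm, emission 520 nm; Measure: Fluorescence-based percent inhibition, control- and blank-normalised; Benchmarks: plate control and blank wells.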
p97 ATPase inh = inhibitors of human p97 ATPase, primary screen, biochemical; inhibition, % at 8 µM; Transitional endoplasmic reticulum ATPase (Homo sapiens), P55072; recombinant p97 ATPase, Kinase-Glo ATP luminescence, 3 h; 220,000 tested, 0.42% active; in the data active = inhibition above about 15%;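 also: 0% = DMSO vehicle and 100% = wells lacking enzyme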
ABCB6 inh 2 = ABCB6 transporter inhibitors, primary screen, K562-ABCB6 cells, flow cytometry, MLPCN library; ATP-binding cassette sub-family B member 6 (Homo sapiens), Q9NP58; K562-ABCB6 porphyrin accumulation, 1 h; active compounds read low; fluorescence ratio to DMSO, % at 10 µM; 360,000 tested, 0.19% active; AID 602162, 2011;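 active = fluorescence ratio to DMSO below 75%, the collection mean minus 3 SD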;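 also: signal is porphyrin accumulated inside mitochondria; 100% equals median channel fluorescence of DMSO control wells; lower ratio means ABCB6 inhibition with less porphyrin fluorescence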
HSV replic up = enhancers of HSV replication in host cells, fold increase, host cell viability. HSV replication augmentation in cells. maximum fold increase. 220,000 tested, 0.005% active. AID 1956, 2009; in the data active = maximum fold increase above about 1.5; tested in PC3 cells
ABCG2 inh = ABCG2 efflux pump inhibitors, primary screen, multiplex with ABCB1, IgMXP3 cells, flow cytometry | inhibition, % at 6.6 µM | 190,000 tested, 0.1% active | AID 1325, 2008 | JC-1 efflux | Broad substrate specificity ATP-binding cassette transporter ABCG2 (Homo sapiens), Q9UNQ0;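 active = inhibition above 80%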;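 also: 0% = DMSO and 100% = nicardipine control wells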
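Test system: IgMXP3 cells (ABCG2) mixed with DDAO far-red-labelled CCRF-Adr cells (ABCB1). Reagent: JC-1 transporter substrate. Compound dosing: single test compound dose, 6.6 µM final. Times: 10 min compound exposure, 25 °C. Detection: flow cytometry of retained JC-1 fluorescence. Read-out basis: efflux inhibition in percent versus controls. Controls: nicardipine and DMSO wells.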
ABCB1 block = ABCB1 efflux pump inhibitors, primary screen, cell-based, multiplex, flow cytometry, ABCG2 counter-screen; ATP-dependent translocase ABCB1 (Homo sapiens), P08183; CCRF-Adr cells, JC-1 efflux; inhibition, % at 6.6 µM; 190,000 tested, 0.067% active; AID 1326, 2008; in the data active = inhibition above about 40%;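 also: 0% = vehicle and 100% = reference inhibitor; higher value means more JC-1 retained so stronger ABCB1 efflux block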
Starred values were filed as active, the others as inactive; i = inactive; . = no result shown. Rows were chosen to be rich in hits. Some 0.55% of all compounds tested hit in one or more screens of this group.

SMILES	Rad51 HR inh	p97 ATPase inh	ABCB6 inh 2	HSV replic up	ABCG2 inh	ABCB1 block
COc1ccc(CCNC(=O)COc2ccc(-c3ccc(C#N)cc3)cc2)cc1	-7	1	101	i	10	0
CCS(=O)(=O)c1ncc(Cl)c(C(=O)Nc2ccc(S(=O)(=O)N3CCC(C)CC3)cc2)n1	.	.	44*	.	.	.
CCCC(=Nc1ccc(N)cc1)C1=C(O)C(C(=O)OC)C(C)(C)CC1=O (centres undefined)	-4	15*	103	i	0	0
CCn1c(Cl)c(C=O)s/c1=N\S(=O)(=O)c1ccccc1	-4	-4	38*	i	.	.
O=C(N/N=C/c1ccc(O)cc1)c1ccncc1	.	.	97	.	.	.
CCOC(=O)c1ccc(NC(=O)c2sc3nc4n(c(=O)c3c2C)CCC4)cc1	.	.	97	.	.	.
CCOC(=O)N1CCN(C(=O)C2CCCN(S(=O)(=O)c3cc(C)ccc3OC)C2)CC1 (centres undefined)	-9	-1	96	i	1	1
Cc1[nH]c2ccccc2c1C(=O)CSc1ccccc1	-1	1	99	i	11	0
Cc1ccc(/C=C2\SC(=S)N(/N=C/c3cc([N+](=O)[O-])ccc3O)C2=O)o1	-120	21*	92	i	-6	-2
O=C(NCCc1ccccc1C(F)(F)F)c1cc(COc2ccccc2)on1	.	.	100	.	.	.
Cc1cc(C(=O)Nc2cccnc2)cs1	77*	0	103	i	1	0
COC(=O)[C@@]1(Cc2ccccc2)[C@H]2C(=O)N(Cc3ccccc3)C(=O)[C@H]2[C@H]2CN=C(SCC3CC3)N21	.	.	99	.	.	.
C=CCn1c(=S)[nH]c2nc3c(cc2c1=O)CCCC3	4	1	70*	i	10	1
O=C(c1cc(Cl)cc(Cl)c1)N1CCC(=O)N([C@H](COCc2ccccc2)Cc2ccccc2)CC1	.	.	96	.	.	.
O=c1c(Br)ccc(Br)cc1Br	.	.	19*	.	.	.
COc1ccc(OC(F)(F)F)cc1CC1(C)C(=O)Nc2ccc(S(=O)(=O)NC3CCCCC3)cc21 (centres undefined)	.	.	87	.	.	.
Nc1ccc2c(c1)C/C(=C/c1ccco1)C2=O	-93	15*	105	i	9	1
O=C1c2ccccc2C(=O)N1OCCCN1C(=O)c2ccccc2S1(=O)=O	.	.	31*	.	.	.
CCCn1nc([N+](=O)[O-])c(C(C#N)c2nc3ccccc3o2)c(Cl)c1=O (centres undefined)	9	2	99	i	0	0
COCCn1c(=NC(=O)CSC(C)=O)sc2cc(F)ccc21	83*	5	94	i	4	0
CCCS(=O)(=O)N1CCCC(C(=O)N2CCN(C(=O)OCC)CC2)C1 (centres undefined)	69*	2	106	i	2	0
CCOC(=O)C1(C)CCCN(C(=O)c2cc(C#N)cs2)C1 (centres undefined)	.	.	109	.	.	.
CN1CCN(C(=O)c2ccc(S(=O)(=O)c3ccc(Br)cc3)cc2)CC1	55*	3	96	i	2	1
CCOc1cc(/C=C2/SC(=S)NC2=O)ccc1OC(=O)c1ccco1	-4	9	97	4.6*	-2	-1
COc1ccc(-n2c(C)cc(C3=NNC(=NC4CC4)SC3)c2C)cc1	11	22*	93	i	5	1
SMILES	Rad51 HR inh	p97 ATPase inh	ABCB6 inh 2	HSV replic up	ABCG2 inh	ABCB1 block
CCC(=O)Nc1c(S(=O)(=O)c2ccccc2)c2nc3ccccc3nc2n1C(C)c1ccccc1 (centres undefined)	-39	1	90	i	-7	0
O=C1/C(=C/c2ccc(F)cc2)SC(=S)N1Nc1ncc(C(F)(F)F)cc1Cl	1	19*	97	i	-9	-6
Cc1cccc(NC(=O)COC(=O)C2COc3ccccc3O2)c1C (centres undefined)	.	.	93	.	.	.
CSc1ccc(C2=C/C(=C3/SC(=S)NC3=O)c3ccccc3O2)cc1	.	.	153	.	.	.
CC(C)CSc1nc(N)nc2c1ncn2C1OC(CO)C(O)C1O (centres undefined)	.	.	931	.	.	.
COc1ccc(-n2cnnc2SCC(=O)Nc2cc(C)on2)cc1	44*	6	95	i	1	1
COc1cc(/C=C2/C(=O)N(c3ccc(C)c(C)c3)N=C2C)cc([N+](=O)[O-])c1O	.	.	102	.	.	.
O=C(Nc1ccc(Oc2ccccc2)nc1)[C@H]1O[C@@H](n2ccc(=O)[nH]c2=O)[C@H](O)[C@@H]1O	.	.	95	.	.	.

Screens as filed in PubChem.
